Assay results from ChEMBL document CHEMBL4130613, “Identification and Proposed Relative and Absolute Configurations of Niphimycins C-E from the Marine-Derived Streptomyces sp. IMB7-145 by Genomic Analysis” (J Nat Prod, 2018).
Values after ≈ are worked out from the molar mass of the structure shown.

Tests used:
[1] = tested on: Staphylococcus epidermidis; assay: Antibacterial activity against methicillin-resistant Staphylococcus epidermidis 12-8 after 18 hrs by agar dilution method; type: functional; details: 12-8, 18 h
[2] = tested on: Staphylococcus aureus; assay: Antibacterial activity against methicillin-resistant Staphylococcus aureus ATCC 33591 after 18 hrs by agar dilution method; type: functional; details: ATCC 33591, 18 h
[3] = tested on: Staphylococcus aureus; assay: Antibacterial activity against methicillin-resistant Staphylococcus aureus 12-33 after 18 hrs by agar dilution method; type: functional; details: 12-33, 18 h
[4] = tested on: Enterococcus faecalis; assay: Antibacterial activity against vancomycin-resistant Enterococcus faecalis ATCC 51299 after 18 hrs by agar dilution method; type: functional; details: ATCC 51299, 18 h
[5] = tested on: Enterococcus faecalis; assay: Antibacterial activity against vancomycin-resistant Enterococcus faecalis 09-9 after 18 hrs by agar dilution method; type: functional; details: 09-9, 18 h
[6] = tested on: Enterococcus faecium; assay: Antibacterial activity against vancomycin-resistant Enterococcus faecium ATCC 700221 after 18 hrs by agar dilution method; type: functional; details: ATCC 700221, 18 h
[7] = tested on: Enterococcus faecium; assay: Antibacterial activity against vancomycin-resistant Enterococcus faecium 12-1 after 18 hrs by agar dilution method; type: functional; details: 12-1, 18 h
[8] = tested on: Candida albicans; assay: Antifungal activity against Candida albicans ATCC 10231 after 18 hrs by agar dilution method; type: functional; details: ATCC 10231, 18 h
[9] = tested on: Escherichia coli; assay: Antibacterial activity against extended-spectrum beta-lactamase-negative Escherichia coli ATCC 25922 after 18 hrs by agar dilution method; type: functional; details: ATCC 25922, 18 h
[10] = tested on: Escherichia coli; assay: Antibacterial activity against extended-spectrum beta-lactamase-negative Escherichia coli 1515 after 18 hrs by agar dilution method; type: functional; details: Escherichia coli, 1515, 18 h
[11] = tested on: Escherichia coli; assay: Antibacterial activity against extended-spectrum beta-lactamase-negative Escherichia coli 12-14 after 18 hrs by agar dilution method; type: functional; details: 12-14, 18 h
[12] = tested on: Escherichia coli; assay: Antibacterial activity against extended-spectrum beta-lactamase-positive Escherichia coli 12-15 after 18 hrs by agar dilution method; type: functional; details: 12-15, 18 h
[13] = tested on: Klebsiella pneumoniae; assay: Antibacterial activity against extended-spectrum beta-lactamase-positive Klebsiella pneumoniae ATCC 700603 after 18 hrs by agar dilution method; type: functional; details: Klebsiella pneumoniae, 700603, 18 h
[14] = tested on: Klebsiella pneumoniae; assay: Antibacterial activity against extended-spectrum beta-lactamase-negative Klebsiella pneumoniae 7 after 18 hrs by agar dilution method; type: functional; details: Klebsiella pneumoniae, 7, 18 h
[15] = tested on: Klebsiella pneumoniae; assay: Antibacterial activity against NDM-1 positive Klebsiella pneumoniae ATCC BAA-2146 after 18 hrs by agar dilution method; type: functional; details: ATCC BAA-2146, 18 h
[16] = tested on: Klebsiella pneumoniae; assay: Antibacterial activity against extended-spectrum beta-lactamase-negative Klebsiella pneumoniae 12-4 after 18 hrs by agar dilution method; type: functional; details: 12-4, 18 h
[17] = tested on: Klebsiella pneumoniae; assay: Antibacterial activity against extended-spectrum beta-lactamase-positive Klebsiella pneumoniae 12-8 after 18 hrs by agar dilution method; type: functional; details: 12-8, 18 h
[18] = tested on: Pseudomonas aeruginosa; assay: Antibacterial activity against Pseudomonas aeruginosa ATCC 27853 after 18 hrs by agar dilution method; type: functional; details: ATCC 27853, 18 h
[19] = tested on: Pseudomonas aeruginosa; assay: Antibacterial activity against Pseudomonas aeruginosa PAO1 after 18 hrs by agar dilution method; type: functional; details: PAO1, 18 h
[20] = tested on: Pseudomonas aeruginosa; assay: Antibacterial activity against Pseudomonas aeruginosa 12-16 after 18 hrs by agar dilution method; type: functional; details: 12-16, 18 h
[21] = tested on: Acinetobacter calcoaceticus; assay: Antibacterial activity against Acinetobacter calcoaceticus ATCC 19606 after 18 hrs by agar dilution method; type: functional; details: ATCC 19606, 18 h
[22] = tested on: Enterobacter cloacae; assay: Antibacterial activity against Enterobacter cloacae ATCC 43560 after 18 hrs by agar dilution method; type: functional; details: ATCC 43560, 18 h
[23] = tested on: Klebsiella aerogenes; assay: Antibacterial activity against Enterobacter aerogenes ATCC 13048 after 18 hrs by agar dilution method; type: functional; details: ATCC 13048, 18 h
[24] = tested on: Serratia marcescens; assay: Antibacterial activity against Serratia marcescens ATCC 21074 after 18 hrs by agar dilution method; type: functional; details: ATCC 21074, 18 h
[25] = tested on: Morganella morganii; assay: Antibacterial activity against Morganella morganii ATCC 25830 after 18 hrs by agar dilution method; type: functional; details: ATCC 25830, 18 h
[26] = tested on: Providencia rettgeri; assay: Antibacterial activity against Providencia rettgeri ATCC 31052 after 18 hrs by agar dilution method; type: functional; details: ATCC 31052, 18 h
[27] = tested on: Proteus vulgaris; assay: Antibacterial activity against Proteus vulgaris ATCC 29905 after 18 hrs by agar dilution method; type: functional; details: ATCC 29905, 18 h
[28] = tested on: Proteus mirabilis; assay: Antibacterial activity against Proteus mirabilis 12-6 after 18 hrs by agar dilution method; type: functional; details: 12-6, 18 h
[29] = tested on: Stenotrophomonas maltophilia; assay: Antibacterial activity against Stenotrophomonas maltophilia ATCC 13636 after 18 hrs by agar dilution method; type: functional; details: ATCC 13636, 18 h
[30] = tested on: Citrobacter freundii; assay: Antibacterial activity against Citrobacter freundii ATCC 43864 after 18 hrs by agar dilution method; type: functional; details: ATCC 43864, 18 h
[31] = tested on: Mycobacterium tuberculosis; assay: Antibacterial activity against Mycobacterium tuberculosis H37Rv […] by agar dilution method; type: functional
[32] = tested on: Mycobacterium tuberculosis; assay: Antibacterial activity against Mycobacterium tuberculosis isolate FJ05349 […] by agar dilution method; type: functional
[33] = tested on: Mycobacterium tuberculosis; assay: Antibacterial activity against Mycobacterium tuberculosis isolate FJ05060 […] by agar dilution method; type: functional
[34] = tested on: HeLa; assay: Cytotoxicity against human HeLa cells after 48 hrs by SRB assay; type: functional, cell-based
In short: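 HeLa human cervical carcinoma cells obtained from ATCC. Cytotoxicity was read by sulforhodamine B staining following an earlier published protocol, with doxorubicin hydrochloride as positive control. Values are reported as IC50.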

SMILES	MIC [1] [µg/mL]	MIC [2] [µg/mL]	MIC [3] [µg/mL]	MIC [4] [µg/mL]	MIC [5] [µg/mL]	MIC [6] [µg/mL]	MIC [7] [µg/mL]	MIC [8] [µg/mL]	MIC [9] [µg/mL]	MIC [10] [µg/mL]	MIC [11] [µg/mL]	MIC [12] [µg/mL]	MIC [13] [µg/mL]	MIC [14] [µg/mL]	MIC [15] [µg/mL]	MIC [16] [µg/mL]	MIC [17] [µg/mL]	MIC [18] [µg/mL]	MIC [19] [µg/mL]	MIC [20] [µg/mL]	also measured
CNC(=N)NCCC/C=C/CCC[C@H](C)C[C@H](C)[C@H]1OC(=O)[C@H](C)[C@H](O)/C=C/[C@H](C)[C@H](O)C[C@H](O)[C@H](C)[C@@H](O)CC[C@H](C)[C@H](O)C[C@]2(O)O[C@H](C[C@@H](O)C[C@H](OC(=O)CC(=O)O)C[C@@H](O)[C@H](C)[C@H](O)/C=C/C=C/[C@@H]1C)C[C@H](O)[C@H]2O	4 to 32 (≈ 3.5 to 28 µM)	4 to 32 (≈ 3.5 to 28 µM)	4 to 32 (≈ 3.5 to 28 µM)	64 (≈ 56 µM)	64 (≈ 56 µM)	64 (≈ 56 µM)	64 (≈ 56 µM)	8 to 32 (≈ 7 to 28 µM)	> 64	> 64	> 64	> 64	> 64	> 64	> 64	> 64	> 64	> 64	> 64	> 64	MIC [21]: > 64 µg/mL; MIC [22]: > 64 µg/mL; MIC [23]: > 64 µg/mL; MIC [24]: > 64 µg/mL; MIC [25]: > 64 µg/mL; MIC [26]: > 64 µg/mL; MIC [27]: > 64 µg/mL; MIC [28]: > 64 µg/mL; MIC [29]: > 64 µg/mL; MIC [30]: > 64 µg/mL; MIC [31]: 4 µg/mL (≈ 3.5 µM); MIC [32]: 4 to 16 µg/mL (≈ 3.5 to 14 µM); MIC [33]: 4 to 16 µg/mL (≈ 3.5 to 14 µM); IC50 [34]: 3 to 9 µM
CNC(=N)NCCC/C=C/CCC[C@H](C)C[C@H](C)[C@H]1OC(=O)[C@H](C)[C@H](O)/C=C/[C@H](C)[C@H](O)C[C@H](O)[C@H](C)[C@@H](O)CC[C@H](C)[C@H](O)C[C@]2(O)O[C@H](C[C@@H](OC(=O)CC(=O)O)C[C@H](O)C[C@@H](O)[C@H](C)[C@H](O)/C=C/C=C/[C@@H]1C)C[C@H](O)[C@H]2O	4 to 32 (≈ 3.5 to 28 µM)	4 to 32 (≈ 3.5 to 28 µM)	4 to 32 (≈ 3.5 to 28 µM)	64 (≈ 56 µM)	64 (≈ 56 µM)	64 (≈ 56 µM)	64 (≈ 56 µM)	8 to 32 (≈ 7 to 28 µM)	> 64	> 64	> 64	> 64	> 64	> 64	> 64	> 64	> 64	> 64	> 64	> 64	MIC [21]: > 64 µg/mL; MIC [22]: > 64 µg/mL; MIC [23]: > 64 µg/mL; MIC [24]: > 64 µg/mL; MIC [25]: > 64 µg/mL; MIC [26]: > 64 µg/mL; MIC [27]: > 64 µg/mL; MIC [28]: > 64 µg/mL; MIC [29]: > 64 µg/mL; MIC [30]: > 64 µg/mL; MIC [31]: 4 µg/mL (≈ 3.5 µM); MIC [32]: 4 to 16 µg/mL (≈ 3.5 to 14 µM); MIC [33]: 4 to 16 µg/mL (≈ 3.5 to 14 µM); IC50 [34]: 3 to 9 µM
